{"data": "Measured values pooled from the literature", "target": "Calcium/calmodulin-dependent protein kinase kinase 1 (CAMKK1, Homo sapiens, UniProt Q8N5S9)", "note": "Lines come from different studies, so protocols differ."}
{"SMILES": "O=C(NCCCN1CCOCC1)c1ccc(Nc2nccc(-c3cc4ccccc4s3)n2)cc1", "assay": "binding, competition with immobilised ligand", "conditions": "1 µM", "remaining binding [%]": 80}
{"SMILES": "O=C(O)[C@@H]1[C@@H](Cn2nnc3ccccc3c2=O)CC[C@H]1C(=O)c1ccc(OCCC2CCOCC2)cc1", "assay": "cell-free assay, competition with immobilised ligand", "conditions": "1 µM", "remaining binding [%]": 100}
{"SMILES": "CC1CCCN1c1nccc(-c2cnn3ncccc23)n1 (stereo not shown)", "assay": "binding", "conditions": "1 µM", "remaining binding [%]": 100}
{"SMILES": "CC(=O)Nc1c(C(C)=O)c(=O)n(C)c2nc(-c3ccc(Cl)cc3Cl)c(-c3ccc(Cl)cc3)cc12", "assay": "cell-free assay, competition with immobilised ligand", "conditions": "1 µM", "remaining binding [%]": 100}
{"SMILES": "CCN1CCN(Cc2ccc(C(=O)Nc3ccc(C)c(Oc4ccc5c(c4)CC(=O)N5)c3)cc2C(F)(F)F)CC1", "assay": "binding, competition with immobilised ligand", "conditions": "1 µM", "remaining binding [%]": 100}
{"SMILES": "F[C@@H]1CCN(c2nccc(-c3cnn4ncccc34)n2)C1", "assay": "binding", "conditions": "1 µM", "remaining binding [%]": 100}
{"SMILES": "CS(=O)(=O)NCC[C@H](NC(=O)c1cncc2c1cnn2-c1ccc(F)cc1)c1ccnc(S(C)(=O)=O)c1", "assay": "cell-free assay, competition with immobilised ligand", "conditions": "1 µM", "remaining binding [%]": 100}
{"SMILES": "CNC(=O)[C@@H]1CC[C@@H](n2c(-c3ccc4cnccc4c3)nc3ccc(C(=O)NCc4cccc(C(N)=O)c4)cc32)C1", "assay": "binding, competition with immobilised ligand", "conditions": "1 µM", "remaining binding [%]": 94}
{"SMILES": "O=C(NCCCN1CCOCC1)c1ccc(Nc2ncc(Cl)c(-c3ccc(Cl)s3)n2)cc1", "assay": "binding, competition with immobilised ligand", "conditions": "1 µM", "remaining binding [%]": 73}
{"SMILES": "C=CC(=O)N1CCC(C(=O)NCC(=O)N2CCN(c3nc(-c4cnc(N)nc4C(F)F)nc(N4CCOCC4)n3)CC2)CC1", "assay": "binding, competition with immobilised ligand", "conditions": "1 µM", "remaining binding [%]": 96}
{"SMILES": "Cc1cnn2ncc(-c3ccnc(N(C)C)n3)c2c1", "assay": "binding", "conditions": "1 µM", "remaining binding [%]": 84}
{"SMILES": "O=C(Nc1cccnn1)N1CC(C/C=C/c2cncc(Oc3ccc(C(F)(F)F)cn3)n2)C1", "assay": "cell-free assay, competition with immobilised ligand", "conditions": "1 µM", "remaining binding [%]": 100}
{"SMILES": "CN(C)c1nccc(-c2cnc3ncccn23)n1", "assay": "binding", "conditions": "1 µM", "remaining binding [%]": 100}
{"SMILES": "FC(F)(F)Oc1cccc(-c2cnc3ccc(-c4ccncc4)nn23)c1", "assay": "cell-free assay, competition with immobilised ligand", "conditions": "5 µM", "remaining binding [%]": 43}
{"SMILES": "COc1ncc2cc3ccccc3nc2c1C#N", "assay": "cell-free assay, competition with immobilised ligand", "conditions": "5 µM", "remaining binding [%]": 87}
{"SMILES": "CN(c1nccc(-c2cnn3ncccc23)n1)C1CC1", "assay": "binding", "conditions": "1 µM", "remaining binding [%]": 100}
{"SMILES": "CNCc1ccccc1-c1csc([C@@H](C)Nc2nc(C)nc3cc(OC)c(OC)cc23)c1", "assay": "cell-free assay, competition with immobilised ligand", "conditions": "1 µM", "remaining binding [%]": 100}
{"SMILES": "C[C@H]1CCN(c2nccc(-c3cnn4ncccc34)n2)C1", "assay": "binding", "conditions": "1 µM", "remaining binding [%]": 91}
{"SMILES": "O=C(Nc1c[nH]nc1C(=O)NC1CCNCC1)c1cc(F)cc(F)c1", "assay": "binding, competition with immobilised ligand", "conditions": "1 µM", "remaining binding [%]": 90}
{"SMILES": "CC(=O)N1CCC(c2ccc(C(=O)NC(=N)N)cc2C(F)(F)F)CC1", "assay": "cell-free assay, competition with immobilised ligand", "conditions": "1 µM", "remaining binding [%]": 100}
{"SMILES": "N[C@H]1CCN(c2nccc(-c3cnn4ncccc34)n2)C1", "assay": "binding", "conditions": "1 µM", "remaining binding [%]": 100}
{"SMILES": "Cc1cnc(Nc2ccc(C(=O)N3CCC(N4CCCC4)CC3)cc2)nc1-c1cc2ccccc2s1", "assay": "binding, competition with immobilised ligand", "conditions": "1 µM", "remaining binding [%]": 79}
